High-throughput results from PubChem.
The list is not random: actives were taken first. Their share in the collection is about 2.8%.
HTR2A ag: mouse HTR2A agonism via beta-arrestin recruitment; CHO-K1 mHTR2A beta-arrestin complementation, luminescence; percent of 30 µM serotonin response; activation, % at 7.6 µM; hit rate 0.66% among 360,000; AID 624169;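 active means activation above a run cutoff, the mean activation of all tested compounds plus 3 SD, cut at about 14% in these data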
EBI2 antag: antagonists of human EBI2 receptor; P32249; EBI2 beta-arrestin recruitment, luminescence, 7a,25-OHC stimulated; inhibition, % at 5 µM; hit rate 0.81% among 360,000; AID 651636; in the data active means inhibition above about 38%;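 further: enzyme fragment complementation signal reports receptor beta-arrestin coupling in cells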
Target sequence (P32249 whole entry, looked up, the tested form may be a part): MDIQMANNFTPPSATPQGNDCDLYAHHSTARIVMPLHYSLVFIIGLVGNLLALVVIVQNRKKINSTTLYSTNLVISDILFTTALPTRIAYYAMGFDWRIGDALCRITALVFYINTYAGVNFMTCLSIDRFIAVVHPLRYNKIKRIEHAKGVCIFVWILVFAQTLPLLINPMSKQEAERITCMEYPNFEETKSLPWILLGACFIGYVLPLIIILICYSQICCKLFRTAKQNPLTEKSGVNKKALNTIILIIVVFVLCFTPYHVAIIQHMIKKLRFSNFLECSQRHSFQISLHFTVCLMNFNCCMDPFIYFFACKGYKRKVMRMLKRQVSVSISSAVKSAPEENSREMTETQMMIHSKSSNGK
MC4R ag barr: human MC4R agonism via beta-arrestin | activation, % at 8.9 µM | U2OS MC4R beta-arrestin complementation, luminescence; percent of melanotan II response, DMSO zero | AID 540308 | P32245 | hit rate 0.98% among 360,000;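 active means activation above a per-plate cutoff, the mean activation of sample wells on that plate plus 3 SD, cut at about 8% in these data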
MC4R antagonist: blocks human MC4R cAMP signaling; P32245; MC4R-expressing cells, MTII-stimulated cAMP, LANCE TR-FRET; inhibition, % at 6.5 µM; hit rate 0.48% among 360,000;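 active means inhibition above its plate's cutoff, the mean of tested wells on that plate plus 3 SD, cut at about 29% in these data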
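System – human MC4R-expressing U2OS cells · Also added – Melanotan II · Dosing – one concentration, 6.5 µM nominal · Timing – 30-min compound, 1-h challenge, 1-h detection, room temperature · Measured by – Eu-cAMP/anti-cAMP TR-FRET, emission 671 nm · Replicates – singlicate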
MC4R barr ag: human MC4R beta-arrestin agonism confirmation; shares compounds with MC4R ag barr; U2OS MC4R beta-arrestin recruitment, luminescence; scaled DMSO 0%, Melanotan II 100%; activation, % at 8.9 µM; hit rate 31% among 2,400; AID 602192;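 active means mean activation across replicates above the hit cutoff set in the earlier primary screen, cut at about 8% in these data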
MOR DOR agonist: activates mu-delta opioid heterodimer, MC4R agonist counter-screen; U2OS PathHunter beta-arrestin, beta-gal luminescence; percent of deltorphin B response, DMSO zero; shares compounds with MC4R ag barr; hit rate 5.8% among 2,400; activation, % at 9.2 µM;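 active means mean activation across replicates exceeds the hit threshold derived in the earlier primary screen, cut at about 18% in these data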
Numbers stand for hits; i = inactive; nt = not tested or not shown.

SMILES | HTR2A ag | EBI2 antag | MC4R ag barr | MC4R antagonist | MC4R barr ag | MOR DOR agonist
CCOc1ccccc1C(=O)NCC(=O)NCCSc1ccc(Br)cc1 | i | i | 15 | i | i | i
O=S1(=O)CC(N2CCSCC2)CN1Cc1cn(Cc2ccc(C(F)(F)F)cc2)nn1 (stereo not given) | i | i | nt | nt | nt | nt
CC(/C=N/NC(=O)c1cccs1)=C\c1ccccc1 | i | i | 15.9 | i | i | i
NS(=O)(=O)c1ccc(CNC(=O)c2ccc3c(c2)OCO3)cc1 | i | i | i | i | nt | nt
COC(=O)c1cc(CNC(=O)c2sccc2-c2ccccc2)ccc1OC | i | i | i | i | nt | nt
COc1ccc(CC(=O)OCc2cc3cccc(C)c3[nH]c2=O)cc1 | i | i | 21.3 | i | i | i
Cc1ccc(C2CC(c3cccs3)=NN2C(=O)CCl)cc1 (stereo not given) | i | i | 10 | i | i | 27
OC(c1ccc(-c2ccccc2)cc1)c1ncc(-c2ccc(F)cc2)[nH]1 (stereo not given) | i | i | 10 | i | i | i
CC1=C(C(=O)N(C)C)CC(CC(=O)NCCCN(C)C)C(=O)N1Cc1ccccc1 (stereo not given) | i | i | i | i | nt | nt
COc1cc(-c2cnc3c(NC=O)cc(-c4ccccc4)cn23)cc(OC)c1OC | i | i | i | i | nt | nt
COc1ccc(Cn2c(SCc3ccc(C)cc3)nc3cc(OC)c(OC)cc3c2=N)cc1Cl | i | i | 28 | i | i | 19
CC(=O)c1cccc(-c2cnc3c(NC=O)cc(-c4ccccc4)cn23)c1 | i | i | 9.6 | i | 12.8 | i
COc1ccc(CN(C)C(=O)CNC(=O)Cc2cccc3ccccc23)c(OC)c1OC | i | i | i | i | nt | nt
Cc1ccc(SCC(=O)OCC(=O)N(C)C2CCS(=O)(=O)C2)cc1C (stereo not given) | i | i | i | i | nt | nt
O=C(/C=C/c1ccccc1)NC(=S)Nc1ccccc1 | i | i | i | i | nt | nt
COc1ccc(C(=O)c2cn(-c3cccc(Br)c3)nc2C(C)=O)cc1 | i | i | 15.3 | i | i | i
COc1ccc2c(c1)CCc1c(C(=O)Nc3ccn(Cc4ccc(C)cc4)n3)noc1-2 | i | i | 30 | i | 37 | i
O=C(NCc1csc(-c2cccs2)n1)Nc1cccc(Cl)c1 | i | i | 9.8 | i | i | i
Cc1cc(Cl)ccc1OCc1nnc(-c2ccccc2C)o1 | i | i | i | i | nt | nt
CC(=O)c1cccc(-c2cnc3c(NC=O)cc(-c4ccc(C(=O)N5CCOCC5)cc4)cn23)c1 | i | i | i | i | nt | nt
CC(NC(=O)c1ccccc1)C(=O)OCn1nnc2ccccc2c1=O (stereo not given) | i | i | i | i | nt | nt
O=C(NC(=S)Nc1nc(-c2ccccc2)cs1)c1cncc(Br)c1 | i | i | 22 | i | i | i
Cc1ccc(Cc2c(C3CCCCC3)nc3c4ccccc4ccn23)cc1 | i | i | nt | nt | nt | nt
COc1ccc(S(=O)(=O)N2CCN(C(=O)C3CC(=O)N(c4ccccc4F)C3)CC2)cc1OC (stereo not given) | i | i | i | i | nt | nt
CCC(C)(C)C1CCc2[nH]nc(C(=O)NN)c2C1 (stereo not given) | i | i | i | i | nt | nt
SMILES | HTR2A ag | EBI2 antag | MC4R ag barr | MC4R antagonist | MC4R barr ag | MOR DOR agonist
COc1cccc(-c2cnc3c(NC(C)=O)cc(-c4ccc(C(=O)N5CCOCC5)cc4)cn23)c1 | i | i | 14.8 | i | 20.4 | i
CCOc1cc(-c2c(C)c(CC)nc(N)c2C#N)ccc1O | i | i | i | i | nt | nt
Cc1ccc(OCc2ccc(C(=O)Nc3nccs3)o2)cc1 | i | i | 15 | i | i | i
O=C(NCc1ccco1)c1cccc2c1C(=O)c1ccc(/C=C/c3ccccc3)cc1S2(=O)=O | i | i | i | i | nt | nt
CCc1nc(Nc2cc(OC)ccc2OC)c2oc3ccccc3c2n1 | i | i | 10.2 | i | i | i
COc1cccc(C(=O)Nc2ccc(-c3nc4ccccc4o3)c(O)c2)c1 | i | i | 11.0 | i | i | i
COc1ccccc1CCNC(=O)c1cc(-c2ccncc2)nc2ccc(Br)cc12 | i | i | 18 | i | 10 | i
CC1(C(=O)NC2CCCC2)CCC(=O)N1C1CCN(Cc2ccccc2)CC1 (stereo not given) | i | i | nt | nt | nt | nt
CCN1C(=O)[C@H]2[C@@H](c3ccc(C(F)(F)F)cc3)N[C@]3(CCCN(Cc4ccccc4)C3=O)[C@H]2C1=O | i | i | i | i | nt | nt
COc1ccc2[nH]c3c(C)c4ccncc4c(C)c3c2c1 | i | i | 14 | i | 28 | i
O=S(=O)(NC(=S)NC1CCCCC1)c1ccccc1 | i | i | i | i | nt | nt
CC(=O)Nc1cccc(-c2ccnc3c2CC(C)(C(=O)Nc2ccc(Cl)c(C(F)(F)F)c2)O3)c1 (stereo not given) | i | i | i | i | nt | nt
N#CC1=C(SCC(=O)NC2CC2)NC(=O)C(C#N)C12CCCCC2 (stereo not given) | i | i | i | i | nt | nt
CC(C)(C)c1ccc(/C=N/NC(=O)Cc2c[nH]c3ccccc23)cc1 | i | i | 10 | i | i | i
Cc1nn(-c2cccc(Cl)c2)c(Cl)c1/C=N/NC(=O)c1cccs1 | i | i | 25 | i | i | i
COc1ccc(-c2nc(-c3ccc(NC(=O)c4ccc(Br)o4)cc3)no2)cc1OC | i | i | 44.9 | i | 21.6 | 45.7
O=c1cc(-c2ccccc2)oc2c1CCCC2 | i | i | nt | nt | nt | nt
O=C(CSc1nc2[nH]ncc2c(=O)[nH]1)Nc1cc(C(F)(F)F)ccc1Cl | i | i | i | i | nt | nt
C/C(=N/NC(=O)c1cccs1)c1ccc(NC(=O)COc2ccc(Cl)cc2)cc1 | i | i | 12.2 | i | 12.9 | i
CC(=O)c1nn(-c2cccc(Cl)c2)cc1C(=O)c1ccco1 | i | i | i | i | nt | nt
Cc1ccc(C(=O)NCCc2nnc(SCC(=O)Nc3nc(-c4ccccc4)cs3)n2C)cc1 | i | i | 21.0 | i | 8.9 | i
COc1ccc(-c2ccc(N3C(c4cc(OC)cc(OC)c4)=Cc4ccc(OC)cc4C3CC(C)=O)cc2)cc1 (stereo not given) | i | i | nt | nt | nt | nt
COCCCNC(=O)CSc1nc2ccccc2c(=O)n1CCCN1CCCCC1 | i | i | i | i | nt | nt
COc1ccc2cc3cc(C(=O)Nc4ccc5c(c4)OCCO5)oc3nc2c1 | i | i | 43 | i | i | i
COc1cc(-c2nnc(COc3ccc(Cl)cc3C)o2)cc(OC)c1OC | i | i | 28 | i | i | i
Cc1ccc(-c2nc3ccccc3s2)cc1NC(=O)c1cc(-n2cnnc2)ccc1Cl | i | i | 11 | i | i | i
CCOC(=O)Nc1sc(C)c(C)c1C(=O)OCC | i | i | 10 | i | i | i
O=C(NCC1OCCc2ccccc21)c1cc(COc2ccc(F)cc2Cl)on1 (stereo not given) | i | i | 15 | i | i | i
